Experimental data as given in PubChem BioAssay AID493226 (Broad Institute, 2011).
Values joined by “and” are separate entries in the source; they are usually repeats but may differ in a detail not shown here. Equal values may be shown once. Records with an inconclusive call do not appear. Active and inactive are the calls of the source.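 How the source made its calls: active means every repeat test active, with falling cell-viability signal and fitted midpoint potency at most ten times the top dose; inconclusive means tests disagree, flat partial drop, or a poor curve fit; inactive means every test flat, too weak, or rising.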

tested on: not listed separately; assay: growth inhibition of HMLE_shECad stem-like cells, dose response, cell-based, luminescence, dry powder, set 2 (AID 493226); conditions: HMLE_shECad viability, CellTiter-Glo luminescence, 72 h; at 30 µM (top of the series)
Procedure, shortened: (§1)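 System: HMLE_shECad model of stem-like breast cancer cells | Amount: 2000 cells/well | Buffer or medium: Serum-free CSC medium | Dosing: 100 nL compound per well by pin transfer | Schedule: Cell attachment ≥4 h, then compound exposure ~70-74 h, 37 °C, 5% CO2 | Signal: CellTiter-Glo luminescence, reagent diluted 1:3 in PBS, 12 min incubation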

SMILES	activity change, negative = inhibition
Cc1ccccc1/C=C/C(=O)NC1=NCCS1	-11.7% (inactive)
O=C(C#Cc1ccccc1)NC1=NCCS1	3.65% (inactive)
O=C(N/N=C/c1ccc[nH]1)C1Cc2ccccc2O1 (stereo not given)	12.7% (inactive)
COc1cc(/C=C/C(=O)NC2=NCCS2)cc(OC)c1OC	0.693% (inactive)
COc1ccc(OC)c(/C=C/C(=O)NC2=NCCS2)c1	4.36% (inactive)
O=C(/C=C/c1cc(Cl)ccc1Cl)NC1=NCCS1	-13.1% (inactive)
CC(C)c1ccc(/C=C/C(=O)O)cc1	4.33% (inactive)
O=C(NC1=NCCS1)c1cc2ccccc2[nH]1	-16.7% (inactive)
O=C(/C=C/c1ccc(Cl)c(Cl)c1)NC1=NCCS1	8.35% (inactive)
O=C(COc1ccc(Cl)cc1Cl)N/N=C/c1ccco1	-7.8% (inactive)
CC(=O)Oc1ccc(/C=C/C(=O)NC2=NCCS2)cc1	-16.2% (inactive)
O=C(COc1ccc(Cl)cc1Cl)N/N=C/c1cccs1	-4.9% (inactive)
C/C(=N\NC(=O)COc1ccc(Cl)cc1Cl)c1ccc[nH]1	-10.8% (inactive)
O=C(COc1ccccc1F)N/N=C/c1ccc[nH]1	3.8% (inactive)
O=C(CCc1ccccc1)NC1=NCCS1	-2.41% (inactive)
O=C(NC1CCCC1)c1ccc(COc2ccccc2)o1	-15.7% (inactive)
Cc1c(C(=O)NC2=NCCS2)oc2ccccc12	-22.6% (inactive)
Cc1ccccc1NCC(=O)N/N=C/c1ccc[nH]1	-14.1% (inactive)
NNC(=O)COc1ccc(Cl)cc1Cl	-13% (inactive)
CCNC(=O)/C=C/c1ccc(C(C)C)cc1	0.062% (inactive)
O=C(COc1ccc(Cl)cc1Cl)N/N=C/c1cnc[nH]1	3.31% (inactive)
CCN(CC)C(=O)/C=C/c1ccc(C(C)C)cc1	-2.71% (inactive)
O=Cc1ccc[nH]1	-5.79% (inactive)
O=C(O)c1ccc(COc2ccccc2)o1	-1.91% (inactive)

tested on: HMLE_shECad viability, CellTiter-Glo luminescence, 72 h; assay: as above; conditions: not given
Procedure, shortened: as §1

SMILES	AC50
Cc1cc(Cl)ccc1OCC(=O)N/N=C/c1ccc[nH]1	2.89 µM
O=C(COc1c(Cl)cc(Cl)cc1Cl)N/N=C/c1ccc[nH]1	1.16 µM
O=C(N/N=C/c1ccc[nH]1)c1cc2ccccc2o1	6.33 µM
Cc1ccc(/C=N/NC(=O)COc2ccc(Cl)cc2Cl)[nH]1	14.3 µM
O=C(COc1ccc(Cl)cc1Cl)N/N=C/c1ccc[nH]1	2.38 µM and 3.33 µM
Cc1csc(NC(=O)/C=C/c2ccc(C(C)C)cc2)n1	3.29 µM
Cc1cc(C)c(/C=N/NC(=O)COc2ccc(Cl)cc2Cl)[nH]1	12.6 µM
O=C(COc1ccc(F)cc1Cl)N/N=C/c1ccc[nH]1	8.88 µM
CC(C)(C)c1ccc2c(c1)OC(C(=O)N/N=C/c1ccc[nH]1)CO2 (stereo not given)	2.52 µM and 2.79 µM
CN(C)c1ccc(/C=C/C(=O)NC2=NCCS2)cc1	27.3 µM
CC(C)c1ccc(/C=C/C(=O)Nc2ccccc2)cc1	3.44 µM
O=C(COc1cc(Cl)ccc1Cl)N/N=C/c1ccc[nH]1	3.39 µM
O=C(COc1ccc(Cl)cc1)N/N=C/c1ccc[nH]1	22.5 µM
Cc1csc(NC(=O)c2ccc(COc3ccccc3)o2)n1	1.18 µM
COc1ccc(/C=C/C(=O)NC2=NCCS2)c(OC)c1	9.45 µM
CC(C)c1ccc(/C=C/C(=O)NC2=NCCS2)cc1	0.839 µM
